According to PubChem BioAssay AID623918 (The Scripps Research Institute Molecular Screening Center, 2012):

tested on: E. coli V66 Hfr conjugation, recombinant frequency by colony plating; experiment: inhibitors of RecBCD-driven recombination, late-stage follow-up, counter-screen for AddAB inhibitor project, colony formation, V66 E. coli, provider lab (AID 623918)
Outline: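 Test system – E. coli F- recipient by Hfr donor mating · Reagent – Hfr donor, 1:10 donor to recipient · Compound – 5 doses, 0.03–100 µM · Timing – 1 h recipient growth, 30 min mating, 1.5 h compound exposure · Technique – colony counting after differential plating for His+ StrR recombinants, viability on non-selective plates · Controls – DMSO-only culture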

`CCn1cc(C(=O)O)c(=O)c2cnc(N3CCN(C(=S)Nc4ccccc4C(F)(F)F)CC3)nc21` and `CCn1cc(C(=O)O)c(=O)c2cnc(N3CCN(C(=S)Nc4cccc(C(F)(F)F)c4)CC3)nc21` cannot be ordered by IC50: < 1000 nM for the first, 100 nM for the second.

`CCn1cc(C(=O)O)c(=O)c2cnc(N3CCNCC3)nc21` and `CCn1cc(C(=O)O)c(=O)c2cc(F)c(N3CCN(C(=S)Nc4cccc(C(F)(F)F)c4)CC3)cc21` cannot be ordered by IC50: < 100 nM for the first, < 1000 nM for the second.

`O=C(Nc1ncccn1)c1ccc([N+](=O)[O-])o1` and `O=C(NCc1cccnc1)c1ccc([N+](=O)[O-])o1` cannot be ordered by IC50: 30 nM for the first, < 100 nM for the second.

With `C=CCn1c(Sc2ncc([N+](=O)[O-])s2)n[nH]c1=O` the IC50 was < 1000 nM.
